pEC50: −log10 of the molar value. Read-outs that look alike come from different tables or passages of the source.
Key:
CB1 = CB1 (Homo sapiens, UniProt P21554); assay: cell-based; assay type: cell-based
[1] = Metabolite identification by human liver microsome incubation and LC-QTOF-MS; assay type: in vitro ADME; conditions: HLM incubation 37°C, 2 h
In short: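 Pooled human liver microsomes (50 donors, 20 mg/mL stock) with NADPH (10 mM stock) in 100 mM phosphate buffer, pH 7.4, 10 mM MgCl2. Controls: buffer only, and buffer plus NADPH without microsomes. Microsomal samples run in duplicate. Incubated 2 h at 37°C, quenched with acetonitrile, centrifuged, supernatant partly dried and filtered. Analysed by LC-QTOF-MS with an ammonium formate (10 mM, pH 3) / MeOH:ACN gradient.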

CB2 [2] = biological target: T1, CB2 (Homo sapiens, UniProt P34972); assay: cell-based; assay type: cell-based
CB2 [3] = biological target: T1, CB2; conditions: [35S]GTPγS, cAMP and βarr2 recruitment assay; cited from earlier work
neuropathic pain = conditions: mouse model for neuropathic pain; cited from earlier work
[4] = tested on: both cannabinoid receptors; conditions: cited from earlier work

T1 sequence (P34972 whole entry): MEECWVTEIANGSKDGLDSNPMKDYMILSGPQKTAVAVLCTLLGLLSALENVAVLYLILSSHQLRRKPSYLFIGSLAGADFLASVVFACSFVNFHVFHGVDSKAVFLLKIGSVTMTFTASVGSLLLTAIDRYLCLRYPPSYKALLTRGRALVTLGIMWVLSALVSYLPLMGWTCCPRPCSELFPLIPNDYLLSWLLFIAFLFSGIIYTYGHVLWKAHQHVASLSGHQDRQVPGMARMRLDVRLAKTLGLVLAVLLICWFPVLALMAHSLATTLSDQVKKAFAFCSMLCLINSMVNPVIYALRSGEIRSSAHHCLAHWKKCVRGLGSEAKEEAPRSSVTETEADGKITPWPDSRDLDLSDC
T1 sequence (P32121 whole entry partner): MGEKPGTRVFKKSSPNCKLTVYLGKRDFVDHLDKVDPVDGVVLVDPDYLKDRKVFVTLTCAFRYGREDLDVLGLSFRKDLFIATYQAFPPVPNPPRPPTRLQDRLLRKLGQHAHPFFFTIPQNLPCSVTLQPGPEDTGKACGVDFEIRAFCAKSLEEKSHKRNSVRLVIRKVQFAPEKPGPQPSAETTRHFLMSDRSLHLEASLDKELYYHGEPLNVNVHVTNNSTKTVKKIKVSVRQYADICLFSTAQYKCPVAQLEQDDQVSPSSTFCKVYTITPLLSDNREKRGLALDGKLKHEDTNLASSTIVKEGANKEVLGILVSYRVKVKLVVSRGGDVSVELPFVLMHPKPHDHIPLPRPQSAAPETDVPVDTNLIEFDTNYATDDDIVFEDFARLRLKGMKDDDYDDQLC
Chain of CB1 (P21554 whole entry): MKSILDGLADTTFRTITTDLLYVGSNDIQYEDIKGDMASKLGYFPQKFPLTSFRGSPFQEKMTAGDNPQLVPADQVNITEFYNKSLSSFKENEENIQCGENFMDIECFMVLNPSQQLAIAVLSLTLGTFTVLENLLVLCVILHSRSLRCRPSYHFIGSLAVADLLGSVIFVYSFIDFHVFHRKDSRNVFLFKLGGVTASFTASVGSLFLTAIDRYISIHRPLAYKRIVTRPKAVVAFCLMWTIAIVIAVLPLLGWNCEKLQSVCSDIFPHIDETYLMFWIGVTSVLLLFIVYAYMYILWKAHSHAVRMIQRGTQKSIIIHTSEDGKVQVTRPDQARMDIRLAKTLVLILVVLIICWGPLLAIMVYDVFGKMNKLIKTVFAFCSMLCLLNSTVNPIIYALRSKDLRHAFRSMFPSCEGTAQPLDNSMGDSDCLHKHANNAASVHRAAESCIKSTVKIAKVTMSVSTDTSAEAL
Chain of CB1 (P32121 whole entry partner): as the sequence (P32121 whole entry partner) above

With Cc1c(Br)cn(Cc2ccc(F)cc2)c(=O)c1NC(=O)C1CCCCC1 [CH‐FUBBMPDORA, N‐[5‐bromo‐1‐(4‐fluorobenzyl)‐4‐methyl‐2‐oxo‐1,2‐dihydropyridin‐3‐yl)cyclohexanecarboxamide] the pEC50 (CB1) was 5.42, the “number of metabolites identified” value [1] was “Four” and the “Area (LC-QTOF-MS peak area)” value ([1]; with NADPH) was 5.68e + 05. The pEC50 (CB2 [2]) was 5.37.
With CCCCCn1cc(C(=O)c2cccc3ccccc23)c2ccccc21 [JWH‐018] the “E max (%) (95% CI), CB1, relative to CP55,940 (100%)” value (CB1) was 378 (348–409) %, the EC50 (CB1; read-out: EC 50 (nM) (95% CI), CB1) was 14.3 nM and the “E max (%) (95% CI), CB2, relative to CP55,940 (100%)” value (CB2 [2]) was 63.2 (55.8–70.9) %. It also gave an EC50 (CB2 [2]; read-out: EC 50 (nM) (95% CI), CB2) of 4.36 nM.
In the case of Cc1c(Br)cn(Cc2ccc(F)cc2)c(=O)c1NC(=O)C1CCCCCC1 [C2, N‐(5‐bromo‐1‐(4‐fluorobenzyl)‐4‐methyl‐2‐oxo‐1,2‐dihydropyridin‐3‐yl)cycloheptanecarboxamide], the “CB1 activity compared with CH-FUBBMPDORA” value (CB1) is listed as “more active than CH‐FUBBMPDORA”, the “CB2 receptor activation potential compared with CH-FUBBMPDORA” value (CB2 [2]) is listed as “almost identical and equally weak” and the “activation potential at CB2” value (CB2 [3]) is listed as “(very) limited activation potential”. The antinociceptive activity (neuropathic pain) was “displayed antinociceptive activity”.
In the case of Cc1c(Br)cn(Cc2ccc(F)cc2)c(=O)c1C(=O)NC1CCCCCC1 [B2, 5‐bromo‐N‐cycloheptyl‐1‐(4‐fluorobenzyl)‐4‐methyl‐2‐oxo‐1,2‐dihydropyridine‐3‐carboxamide], the “activity and affinity at both cannabinoid receptors” value [4] is given as “nanomolar activity and affinity”.
